Assay outcomes: PubChem, SRMLSC
This excerpt belongs to a sample that is enriched for hits.
HCT116 bCat-KO: beta-catenin-lacking colon tumor cell growth suppression; HCT116 beta-catenin knockout viability, CellTiter-Glo, 60 h; hits give low values; viability, % at 10 µM; 140,000 tested, 1.5% active;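 active = viability at or under a set limit, the compound median less 4 SD, cut at about 6% in these data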
Lung fibro prol: blocks proliferation of human lung fibroblasts; AID 719; LL 47 human lung fibroblast viability, ATP luminescence; hits give low values; viability, % at 10 µM; 85,000 tested, 1.1% active;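 active = viability at or below 50% in the single dose screen; inactive = viability above 50%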;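 note: compound exposure lasted 72 h before the ATP readout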
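Benchmarks: Cell-only wells, no compound | Test system: LL 47 human lung fibroblasts, passage 12 or lower | Input: 1,150 cells/well | Measured by: CellTiter-Glo luminescence measuring cellular ATP | Medium: IMEM, 15% FBS supplement | Schedule: Overnight attachment after seeding, then 72 h compound exposure at 37 °C | Doses: Compound addition at 0.1% DMSO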
HUVEC inhibit: inhibitors of human endothelial cell proliferation | HUVEC proliferation, CellTiter-Glo luminescence, 72 h; hits give low values | viability, % at 10 µM (by protocol) | 86,000 tested, 1.1% active | AID 648;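 active = viability at or below 30%; inactive = viability above 30%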
H69AR inhibit: growth inhibitors of human H69AR lung tumor cells; H69AR lung tumor viability, ATP luminescence, 72 h; hits give low values; viability, % at 10 µM; 85,000 tested, 6% active; AID 598;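 active = viability at or below 40%; inactive = viability above 40%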;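 note: multidrug resistant small cell line overexpressing MRP-1 efflux transporter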
HCT116 PTEN-null: growth suppressors of cells with PTEN tumor suppressor deletion. HCT116 PTEN-null viability, CellTiter-Glo, 60 h; hits give low values. viability, % at 10 µM. 140,000 tested, 1.2% active. AID 827;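 active = viability at or below a set limit, 4 SD under the median of all tested compounds, cut at about 3.7% in these data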;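 note: PTEN knockout HCT116 line with beta catenin targeted HCT116 as companion control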
Numbers stand for hits; - = inactive; . = not tested or not shown.

SMILES	HCT116 bCat-KO	Lung fibro prol	HUVEC inhibit	H69AR inhibit	HCT116 PTEN-null
Cc1ccc(N=C2NC(=O)/C(=C/c3cn(C)c4ccccc34)S2)cc1C	-	.	.	.	-
CCOC(=O)c1c(NC(C)=O)sc2c(OC)cccc12	-	-	-	-	-
Cn1c(O)c(C=NCC2CCNCC2)c(=O)n(C)c1=O	-	-	-	-	-
COc1ccc(C2C(C#N)=C(N)N(Nc3ccccc3)C3=C2C(=O)CC(C)(C)C3)cc1C (centres undefined)	-	.	.	.	-
Cc1ccc2c(c1)c1c3n2CCCN(Cc2ccccc2)C3CCC1 (centres undefined)	-	-	-	36.4	-
COCc1nnc(NC(=O)c2ccc(S(=O)(=O)N3CCCCCC3)cc2)o1	-	-	-	-	-
COc1ccccc1/C=C/C=N/NC(=O)c1ccncc1	-	.	.	.	-
NC(=O)c1c(NC(=O)CSc2nnc(Cc3ccccc3)n2Cc2ccco2)sc2c1CCC2	-	-	-	5.6	-
C=CCC(NC(C)c1ccccc1)c1ccco1 (centres undefined)	-	-	-	-	-
Cc1ccc(NC(=O)Nc2nnc(CSCCOc3ccc(Cl)cc3)s2)cc1	-	.	.	.	-
Cc1cc(=O)[nH]c(N/N=C/c2ccccn2)n1	-	.	.	.	-
Cc1cccc(N2CCN(S(=O)(=O)c3ccc(S(=O)(=O)N4CCCC4)cc3)CC2)c1C	-	-	-	16.0	-
COc1ccc(-c2nnc(NC(=O)c3cc(Cl)ccc3Cl)o2)cc1	-	-	-	30.1	-
CC(C)Oc1ccccc1C1CC(=O)Nc2cc3c(cc21)OCCO3 (centres undefined)	-	-	-	27	-
CCN(CC(=O)Nc1ccc(NC(C)=O)cc1)C(=O)COc1ccc(C(=O)c2ccccc2)cc1	-	.	.	.	-
N#Cc1ccccc1Cn1cc(/C=C/[N+](=O)[O-])c2ccccc21	2.1	.	.	.	1.4
CCNS(=O)(=O)c1cc(OC)c(Cl)cc1OC	-	.	.	.	-
Cc1cc(C(=O)Nc2cc(C)n(Cc3ccc(Cl)cc3)n2)no1	-	-	-	-	-
N#CC1=C(SCC(=O)c2ccccc2)NC2=C(C(=O)CCC2)C1c1ccco1 (centres undefined)	-	-	-	16.4	-
CN1CCN(Cc2nc3c(c(=O)[nH]c(=O)n3C)n2CCc2ccccc2)CC1	-	-	-	-	-
Cc1ccc(OCCN2CCN(CC(O)Cn3c4ccccc4c4ccccc43)CC2)cc1 (centres undefined)	1.2	.	.	.	1.4
Cc1ccc(S(=O)(=O)N2CCN(C(=O)CN3CCOCC3)C2c2ccccc2)cc1 (centres undefined)	-	-	-	7.1	-
Cc1cc(NC(=O)CCNS(=O)(=O)c2cc(Br)cnc2N)ccc1Br	-	-	-	31.1	-
Cc1ccc(CNC(=O)CSc2c3c(nc4cc(Cl)ccc24)CCCC3)o1	-	-	-	2.7	-
Cn1c(SCC(=O)Nc2ccc3c(c2)OCCO3)nnc1-c1ccccn1	-	-	-	-	-
SMILES	HCT116 bCat-KO	Lung fibro prol	HUVEC inhibit	H69AR inhibit	HCT116 PTEN-null
CC1(C)CC(=O)C=C(NCc2ccc(Cl)c(Cl)c2)C1	-	.	.	.	-
c1cncc(-c2noc(CC3CCCCC3)n2)c1	-	-	-	-	-
O=C(c1ccc(F)cc1)C1CCN(C(=O)NC2CCCCC2)CC1	-	-	-	-	-
CCOC(=O)c1c(C)nc2c(c1-c1cc(OC)ccc1OC)C(=O)c1ccccc1-2	-	.	.	.	-
O=C(NC(NC(=S)Nc1ccccc1Cl)C(Cl)(Cl)Cl)c1cccc(Cl)c1 (centres undefined)	5.6	.	.	.	2.7
C/C(CC(C)(C)C1CCCCC1)=N\NC(N)=S	4.6	-	-	24.0	-
Cc1ccc2c(c1)c(=O)c1c3n2CCN(C(=O)CCl)C3CC1 (centres undefined)	-	2.0	8.9	1.5	-
COC(=O)CC1Oc2ccc(C)cc2NC1=O (centres undefined)	-	-	-	-	-
COC(=O)c1ccc(CSc2nnc(NC(=O)c3cc4c(s3)CCCC4)s2)cc1	-	-	-	7.6	-
CCOC(=O)C1CCN(CC(=O)Nc2c(C(=O)OC)[nH]c3ccccc23)CC1	-	-	-	1.9	-
CC(NC(=O)c1cc(-c2ccc3c(c2)OCO3)nc2ccccc12)C(C)(C)C (centres undefined)	-	-	-	16	-
N=c1n(CCN2CCCC2)c2ccccc2n1CC(O)c1ccco1 (centres undefined)	-	-	-	-	-
COc1ccc(NC2=NC(=S)N(c3ccccc3C)C23CCCCC3)cc1	-	.	.	.	-
CC(NC(=O)CSCc1ccccc1Br)c1ccccc1 (centres undefined)	-	.	.	.	-
Cc1[nH]n(-c2ccccc2)c(=S)c1C=Nc1ccc([N+](=O)[O-])cc1	-	.	.	.	-
O=C(CCSc1nc(-c2ccc3c(c2)OCO3)cc(C(F)(F)F)n1)NCc1ccco1	-	-	-	33	-
CN1CCN(c2nc(-c3ccccc3)nc3c2oc2ccccc23)CC1	.	-	24	-	.
CN1CCc2c(sc3c2C(=O)NC(c2ccc(-c4cccc(Cl)c4)o2)N3)C1 (centres undefined)	.	-	-	3.3	.
CCOC(=O)c1[nH]c(C)c(/C(O)=C2\C(=O)C(=O)N(CCN3CCOCC3)C2c2cccs2)c1C (centres undefined)	-	-	-	33.4	-
CCn1cc([N+](=O)[O-])c(C(=O)N2N=C(c3cccc4ccccc34)CC2c2ccccc2O)n1 (centres undefined)	3.4	-	-	-	-
CCOC(=O)c1sc(NC(=O)c2cc3n(n2)C(C(F)(F)F)CC(c2ccccc2)N3)c(C(=O)OCC)c1C (centres undefined)	-	.	.	.	-
CC1CCCCC12NC(=O)N(CC(=O)NC(=O)NCc1ccco1)C2=O (centres undefined)	-	.	.	.	-
O=C(/C=C/c1cccc([N+](=O)[O-])c1)NC(=S)Nc1cccc(NC(=O)c2ccccc2Cl)c1	-	.	.	.	2.8
CCNC(=S)N/N=C(\C)c1ccc(N2CCOCC2)cc1	-	.	.	.	-
CC(NC(=O)Cc1ccccc1)c1cc2c(cc1Br)OCCCO2 (centres undefined)	-	.	.	.	-
SMILES	HCT116 bCat-KO	Lung fibro prol	HUVEC inhibit	H69AR inhibit	HCT116 PTEN-null
O=C(CCC(=O)c1cccs1)Nc1ccc(F)c(F)c1F	-	-	-	-	-
CC(=O)NCCC(=O)Nc1sc2c(c1-c1nc3ccccc3[nH]1)CCCC2	-	-	-	36.1	-
COc1cccc(/C=N/n2cnc3ccccc32)c1OC	-	-	-	30	-
CCC(C)NS(=O)(=O)c1ccc(S(=O)(=O)N(CCc2ccc(OC)c(OC)c2)Cc2cccs2)cc1 (centres undefined)	-	.	.	.	-
COc1ccc(-c2cc(C(=O)N3CCN(c4ccccn4)CC3)c3ccccc3n2)cc1	-	-	-	16	-
O=C(c1ccccc1OCc1ccccc1Br)N1CCN(c2ncccn2)CC1	-	-	-	28	-
COc1ccc(-c2nnc(SCC(=O)N3CCN(c4ccccc4)CC3)o2)cc1OC	-	-	-	14	-
COc1ccc(C2NC(=O)NC3=C2CCc2ccccc23)cc1 (centres undefined)	-	-	-	24	-
CCOC(=O)c1ccc(Oc2cc(C)nc(SC)n2)cc1	-	-	-	22.4	-
CN(C)CC(C)(C)CNS(=O)(=O)c1cccc2nsnc12	-	.	.	.	-
c1ccc(CN2CCC(Nc3nc(-c4ccccc4)nc4ccccc34)CC2)cc1	1.6	5.4	4.0	2.1	1.6
